The list is not random: actives were taken first. Their share in the collection is about 1.5%.
FLuc inh counter – inhibits firefly luciferase, flagging false hits in luciferase inhibition screens. 200,000 tested, 1.5% active. P08659. inhibition, % at 10 µM. ATPLite firefly luciferase biochemical luminescence, 10 min;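 active = inhibition above about 50% when tested at 10 µM, limit read from the data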
Target sequence (P08659 whole entry, looked up): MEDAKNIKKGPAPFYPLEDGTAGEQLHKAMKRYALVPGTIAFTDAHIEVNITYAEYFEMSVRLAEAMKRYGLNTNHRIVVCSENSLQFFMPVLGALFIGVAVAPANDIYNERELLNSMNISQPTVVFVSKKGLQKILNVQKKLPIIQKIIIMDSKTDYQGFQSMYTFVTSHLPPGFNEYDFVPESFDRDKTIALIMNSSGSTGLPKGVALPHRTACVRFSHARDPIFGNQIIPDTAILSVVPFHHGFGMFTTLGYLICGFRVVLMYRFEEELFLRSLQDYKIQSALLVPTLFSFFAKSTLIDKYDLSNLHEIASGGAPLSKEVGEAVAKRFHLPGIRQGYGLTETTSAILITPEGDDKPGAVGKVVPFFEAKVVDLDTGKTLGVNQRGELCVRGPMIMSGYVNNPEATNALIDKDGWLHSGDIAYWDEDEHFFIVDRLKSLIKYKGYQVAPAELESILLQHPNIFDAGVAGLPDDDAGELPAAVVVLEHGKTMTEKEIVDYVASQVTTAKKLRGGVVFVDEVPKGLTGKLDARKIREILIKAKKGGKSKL
FLuc act counter – firefly luciferase counter-screen for stimulation assays | P08659 | ATPlite luciferase biochemical, luminescence, 10 min; 0 = ATP-free wells, 1 = DMSO control | activation factor at 10 µM | 200,000 tested, under 10 active | AID 1027;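 active = luciferase activation factor, scaled between plate controls, of at least 2 with compound at 10 µM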
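test system = cell-free luciferase reagent | medium = PBS as buffer for the ATP substrate | dosing = test compounds dosed from 2 mM stocks in 100% DMSO | incubation = 10 min at ambient temperature | detection = luminescence measurement of luciferase light output | benchmarks = low control with PBS replacing ATP, high control enzyme plus ATP without compound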
PPC-1+TRAIL kill – kills PPC-1 cancer cells in the presence of TRAIL; PPC-1 cells + TRAIL, ATPLite viability luminescence; cell killing (% activity), % at 4 µM or 5 µM; 220,000 tested, 0.41% active; AID 1443;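 active = cell killing above 50% in the first pass at 4 µM, then a duplicate retest at 5 µM averaging 50% or more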
TRAIL sens C8 – sensitizes caspase-8 expressing cells to TRAIL. NB7+C8 cells + TRAIL, ATPlite viability luminescence. 360,000 tested, 1% active. inhibition (viability loss, TRAIL sensitization), % at 10 µM. AID 624354;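 active = compounds causing at least 50% loss of cell viability in the single-dose screen, relative to plate controls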
PPC-1 tox – PPC-1 cell cytotoxicity; shares compounds with PPC-1+TRAIL kill; PPC-1 viability, ATPlite luminescence, overnight; cytotoxicity, % at 5 µM; 1,200 tested, 50% active; AID 1447;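 active = reconfirmed compounds whose average cytotoxicity reaches 50% or more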
Numbers stand for hits; – = inactive; · = not tested or not shown.

SMILES	FLuc inh counter	FLuc act counter	PPC-1+TRAIL kill	TRAIL sens C8	PPC-1 tox
O=C(CS(=O)(=O)Cc1ccccc1)N1CCc2ccccc21	–	–	–	–	·
Cc1ccccc1C(=O)NNS(=O)(=O)c1ccc(F)cc1	·	·	·	–	·
COc1cc(C(CC(=O)Nc2ccc(Cl)cn2)N2Cc3ccccc3C2=O)cc(OC)c1OC (configuration not stated)	·	·	·	–	·
CCOc1ccc(NCc2nnc(SCc3ccc(Cl)cc3)n2-c2ccccc2)cc1	–	–	–	–	·
CCCn1c(N)c(C(=O)CSc2nnc(Cc3ccccc3)o2)c(=O)n(C)c1=O	–	–	–	–	–
Cc1nn(C(C)(C)C)c(C)c1/C=N/OC(=O)Nc1ccc(Cl)cc1	·	·	85	88	86
COc1ccc(-c2nc3ccccc3s2)cc1NC(C)=O	–	–	–	–	·
O=C(c1ccco1)N1CCN(C(=O)C2Cc3ccccc3CN2S(=O)(=O)c2ccc(F)cc2)CC1 (configuration not stated)	–	–	–	–	·
CC(C)c1ccc2nc(N)sc2c1	67	–	–	–	·
C/C(=N\NC(=O)c1ccc(O)cc1)c1cccc(NC(=O)c2ccc(Cl)cc2)c1	·	·	·	66	·
COc1cc(/C=C(/C(=O)c2cccs2)c2nc3ccccc3[nH]2)ccc1O	–	–	–	–	–
COc1ccccc1/C=N/Nc1cc(C)nc2ccc(C)cc12	·	·	·	–	·
CC1(C)Cc2nc3sc(C(=O)NCCO)c(N)c3cc2CO1	–	–	–	–	–
CCOC(=O)C1=C(Nc2ccccc2)CC(C)(O)C(C(=O)OCC)C1c1ccc(Cl)cc1 (configuration not stated)	–	–	–	–	·
Clc1ccc(-n2ncc3c(N4CCCCCC4)ncnc32)cc1	83	–	63	84	68
C(=N\Nc1nc2ccccc2[nH]1)/c1ccc2ncccc2c1	·	·	70	81	72
Cc1c(C(=O)Nc2nc3ccccc3[nH]2)oc2ccc(Br)cc12	–	–	–	–	·
COc1ccc(C(=O)NOCc2ccccc2)cc1	·	·	·	56	·
CCCc1nnc(NC(=O)c2nc(S(=O)(=O)Cc3ccc(C)cc3)ncc2Cl)s1	·	·	·	–	·
O=C(COC(=O)c1cncc(Br)c1)NC12CC3CC(CC(C3)C1)C2	·	·	·	–	·
O=C(NCc1nnc(SCC(=O)N2CCCCCC2)o1)c1ccccc1F	·	·	·	–	·
COCCNc1nc2cc(-c3ccc(F)cc3)sc2c(=O)n1C	·	·	·	–	·
Cn1cnnc1Sc1ccc(C(=O)OCC(=O)NC2CC2)cc1[N+](=O)[O-]	–	–	–	–	–
O=[N+]([O-])c1cc([N+](=O)[O-])c2oc(-c3ccccc3)c(Br)c2c1O	·	·	·	–	·
O=C(NC1=NCCS1)c1cc2ccccc2o1	86	–	58	58	51
SMILES	FLuc inh counter	FLuc act counter	PPC-1+TRAIL kill	TRAIL sens C8	PPC-1 tox
O=C(CCl)Nc1cc(SCC(O)CO)cc([N+](=O)[O-])c1 (configuration not stated)	–	–	–	–	50
COc1ccc(-c2nc(Cn3c(SCc4ccc(C)cc4)nc4ccncc43)c(C)o2)cc1OC	–	–	–	–	–
CC1Oc2ccccc2C=C1/C=N/NC(=O)c1ccccc1O (configuration not stated)	78	–	–	50	·
CCOc1cccc(/C=C/c2cc(C(=O)O)c3ccccc3n2)c1OC	·	·	71	76	69
COCOc1ccc(C=O)c(OCOC)c1	·	·	·	–	·
COc1cccc(-c2nc(-c3ccccn3)no2)c1	93	–	76	·	81
COc1ccc(/C=C\c2nc(=O)c3ccccc3o2)cc1	93	–	60	61	57
O=C(Nc1ccccn1)c1cc2ccccc2o1	95	–	81	83	80
CCCN(CC(=O)Nc1ccccc1C)C(=O)Cc1c(C)nc2ccccc2c1C	·	·	·	–	·
CCOC(=O)C1=CCN(S(=O)(=O)c2ccccc2C)C1c1ccc(Cl)c(Cl)c1 (configuration not stated)	·	·	·	–	·
Cc1nn(C)c(C)c1/C=N/NC(=O)C(C)(C)Oc1ccc(Cl)cc1	–	–	–	–	·
Cc1nc(-c2cccc(NC(=O)c3ccc(Br)o3)c2)cs1	·	·	·	–	·
Cc1csc(NC(=O)C2COc3ccccc3O2)n1 (configuration not stated)	–	–	–	–	·
O=C(Oc1ccc2c(c1)OCC2=O)c1ccccc1	–	–	–	–	·
Cc1cccc(-n2cnc3c(sc4nc(N5CCOCC5)c5c(c43)CCCC5)c2=O)c1	·	·	–	–	·
Cc1ccc(Nc2nc(COC(=O)C3CC3)cs2)cc1	53	–	–	–	·
COc1ccccc1-c1nnc(SCC(=O)Nc2ccc(N3CCOCC3)cc2)n1C	·	·	·	–	·
CCCNC(=O)C1(C)CCN1C(=O)c1cc(C)n(C)n1 (configuration not stated)	·	·	·	–	·
Cc1cc2ncc(-c3ccc(Cl)cc3)cn2n1	56	–	–	–	·
Cc1nc(-c2ccccc2)sc1C(=O)NN	–	–	–	–	–
Nc1nonc1N/N=C\c1ccccc1	·	·	–	–	·
COCCN(CCOC)Cc1cc(=O)oc2cc(C)c(Cl)cc12	·	·	·	–	·
N#Cc1cc([N+](=O)[O-])ccc1NC(=O)COC(=O)CC1CCCC1	·	·	–	·	·
CC1Cc2cc(/C(O)=C3/C(=O)C(=O)N(CCCn4ccnc4)C3c3ccc(F)cc3)ccc2O1 (configuration not stated)	·	·	·	–	·
CC1(C(=O)NCC(F)(F)F)CCN1C(=O)Cc1ccc(-c2ccccc2)cc1 (configuration not stated)	·	·	·	–	·
SMILES	FLuc inh counter	FLuc act counter	PPC-1+TRAIL kill	TRAIL sens C8	PPC-1 tox
Brc1ccc(-c2ncc(-c3ccccc3)cn2)cc1	–	–	–	–	·
O=C(O)c1cc(-c2ccc(-c3ccc(F)cc3)o2)nc2ccccc12	·	·	·	59	·
CCCCn1c(/C=N/Nc2nc3ccccc3[nH]2)nc2ccccc21	–	–	–	–	·
CN(C)C(=O)N1CCN(c2nc(-c3ccccc3)cs2)CC1	·	·	·	58	·
Cc1cc(C)c(NC(=O)CN2C(=O)CC(C)S(=O)(=O)c3ccccc32)c(C)c1 (configuration not stated)	·	·	·	–	·
CCOc1ccc(N2C(=O)CC(SCCN)C2=O)cc1 (configuration not stated)	57	–	–	–	–
CCN1CCN(C(=O)/C=C/c2ccc(C(C)C)cc2)CC1	·	·	·	–	·
S=c1[nH]ncn1/N=C/c1ccc(N2CCOCC2)cc1	87	–	62	51	64
CC(C)(C)NC(=O)NC(=O)CN1CCN(c2cccc(Cl)c2)CC1	·	·	–	–	·
O=C1/C(=C\c2cccnc2)Sc2ccccc21	60	–	–	–	·
COc1ccc(C(=O)NNC(=O)c2ccccn2)cc1	97	–	86	89	81
CCOc1ccc(/C=C/C(=O)C(C(N)=O)=C2SCCS2)cc1	58	–	–	–	·
CCOc1ccc(-c2nc(-c3cccs3)c(CC(=O)O)s2)cc1OC	68	–	–	–	·
CCOC(=O)C1=C2N(C)c3ccccc3N2CCC1=O	–	–	–	–	–
CCOc1ccccc1NC(=O)c1cc(-c2cc(OC)c(OC)c(OC)c2)nc2ccccc12	·	·	·	–	·
COc1ccc(-c2nc3ccccc3s2)cc1	92	–	60	84	61
O=c1[nH]nc(-c2ccc(F)cc2)cc1-c1ccccc1	·	·	·	–	·
CCCN1C(=O)/C(=C2\SC(N3CCCCC3)=NC2=O)c2ccccc21	71	–	–	–	–
Fc1ccc(N2C(=S)SC(=Nc3ccccc3)C2=Nc2ccccc2)cc1	·	·	·	–	·

Screening data: PubChem BioAssay, Sanford-Burnham Center for Chemical Genomics
